Data published in ChEMBL document CHEMBL4823286, “Synthesis and evaluation of novel 2,4-diaminopyrimidines bearing a sulfoxide moiety as anaplastic lymphoma kinase (ALK) inhibition agents” (Bioorg Med Chem Lett, 2021).

Experiments:
NCI-H2228 = assay: Antiproliferative activity against human NCI-H2228 cells assessed as inhibition of cell proliferation measured by CCK8 assay; format: functional, cell-based
In short: (§1)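 Cell proliferation inhibition; IC50 given as mean ± SD of three independent experiments.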

BaF3 = assay: Antiproliferative activity against mouse BaF3 cells overexpressing ALK assessed as inhibition of cell proliferation measured by CCK8 assay; format: functional, cell-based; in short: as §1

Row | IC50 (NCI-H2228) [µM] | IC50 (BaF3) [µM] | SMILES
1 | 0.981 | 0.078 | CCSc1ccccc1Nc1nc(Nc2ccc(N3CCN(C)CC3)cc2OC)ncc1Cl
2 | 0.0554 | 0.0354 | CCC(=O)Nc1cc(Nc2ncc(Cl)c(Nc3ccccc3[S+]([O-])CC)n2)c(OC)cc1N(C)CCN(C)C (stereo not given)
3 | 0.0515 | 0.0235 | CC[S+]([O-])c1ccccc1Nc1nc(Nc2ccc(N3CCCN(C)CC3)cc2OC)ncc1Cl (stereo not given)
4 | 2.63 | 0.075 | CC[S+]([O-])c1ccccc1Nc1nc(Nc2cc(N)c(N(C)CCN(C)C)cc2OC)ncc1Cl (stereo not given)
5 | 0.0352 | 0.0131 | CC[S+]([O-])c1ccccc1Nc1nc(Nc2ccc(N3CCN(C)CC3)cc2OC)ncc1Cl (stereo not given)
